Test results published in PMC4238911 (Cancer chemotherapy and pharmacology, 2011).
Read-outs that look alike come from different tables or passages of the source.

Assays:
[1] = target: TrkB (Homo sapiens, UniProt Q16620); format: cell-based
[2] = test system: refractory high-risk neuroblastoma; assay: Tumor response; format: in vivo, human
How it was run: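 Children received the oral test compound BID, 5 of 7 days, in 28-day cycles at 25–120 mg/M2/dose (3 + 3 escalation). Response was assessed after cycles 1, 2, 4 and 8, then every 4th cycle. Scoring used NANT criteria (modified International Neuroblastoma Response Criteria), with RECIST for measurable CT/MRI tumor and Curie score for MIBG lesions.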

[3] = test system: JAK2-mutated (JAK2^V617F) myelofibrosis; details: 22 patients; cited from earlier work
[4] = previous trials; cited from earlier work
[5] = test system: Trk kinase domain; details: cited from earlier work
[6] = clinical; details: human, in vivo, po
[7] = Plasma pharmacokinetics of lestaurtinib; details: human, po
[8] = subjects of N = 46, all dose levels
[9] = the other subject with mixed response, complete marrow response

TrkB, sequence (Q16620 32-822, species assumed): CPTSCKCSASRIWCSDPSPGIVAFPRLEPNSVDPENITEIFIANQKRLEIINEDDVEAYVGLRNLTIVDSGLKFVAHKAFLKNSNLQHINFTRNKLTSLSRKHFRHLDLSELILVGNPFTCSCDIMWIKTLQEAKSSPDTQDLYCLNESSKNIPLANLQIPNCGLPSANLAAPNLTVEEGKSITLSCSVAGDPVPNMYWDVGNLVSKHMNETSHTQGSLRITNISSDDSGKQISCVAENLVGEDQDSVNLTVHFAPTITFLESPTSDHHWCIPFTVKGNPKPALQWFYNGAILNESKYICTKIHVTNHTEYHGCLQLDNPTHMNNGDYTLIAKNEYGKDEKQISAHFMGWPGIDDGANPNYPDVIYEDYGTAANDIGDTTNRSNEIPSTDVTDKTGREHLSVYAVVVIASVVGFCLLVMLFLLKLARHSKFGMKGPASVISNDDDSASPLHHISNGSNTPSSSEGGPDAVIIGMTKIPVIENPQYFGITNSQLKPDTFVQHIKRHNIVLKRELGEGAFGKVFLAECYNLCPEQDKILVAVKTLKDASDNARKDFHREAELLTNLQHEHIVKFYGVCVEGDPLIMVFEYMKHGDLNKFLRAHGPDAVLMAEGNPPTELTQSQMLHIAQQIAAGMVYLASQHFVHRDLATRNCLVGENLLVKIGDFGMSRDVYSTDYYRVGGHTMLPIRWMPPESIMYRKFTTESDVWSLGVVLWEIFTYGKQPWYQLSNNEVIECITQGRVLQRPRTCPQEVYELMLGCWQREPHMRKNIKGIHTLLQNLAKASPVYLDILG

C[C@]12O[C@H](C[C@]1(O)CO)n1c3ccccc3c3c4c(c5c6ccccc6n2c5c31)CNC4=O [lestaurtinib, Lestaurtinib]
Plasma inhibition of phospho-TrkB activity ([1]; 1 h post-dosing, 120 mg/M^2): uniform inhibition | Inhibition of phosphorylation of TrkB by immunoblotting ([1]; plasma 1 h after lestaurtinib, days 5 and 26, all ten dose levels, 31 subjects): evident only in cells exposed to plasma from subjects treated at dose levels ≥ 6 | Sustained suppression of TrkB phosphorylation ([1]; pre-drug/trough plasma samples, twice daily dosing): not evident | Duration of prolonged control of disease, median ([2]; 10 of 26 subjects at doses ≥ 70 mg/M^2/dose BID, range 5–28): 10 cycles | Response/SD > 5 months ([2]; dose level 1–3, of total subjects at these dose levels): 0/9 (total subjects at dose levels 1–3) | Response/SD > 5 months ([2]; dose level 4–5 (2 SD)): 2/22 (2 SD) | Response/SD > 5 months ([2]; dose level 5a–8 (2 PR, 2 Mixed, 4 SD)): 8/16 (2 PR, 2 Mixed, 4 SD) | Subjects who maintained a response or SD for at least 5 cycles ([2]; dose levels > 5, 10 of 26 subjects): 38.5% | Patients who maintained a response or SD ([2]; dose levels ≥ 5a, 8/16): 50% | Duration of maintained response or SD, median ([2]; dose levels ≥ 5a, 8/16 patients): 10 months | Subjects with prolonged control of disease ([2]; doses ≥ 70 mg/M^2/dose BID, 10 of 26 subjects): 38.5% | Duration of prolonged stable disease, median ([2]; nine subjects at dose levels ≥ 5): 6 cycles | Marrow tumor content after treatment ([2]; one subject with prolonged stable disease, decreased from 75): 2% | Urine catecholamine response: reduction in HVA ([2]; second subject with PR): 15% | Urine catecholamine response: reduction in VMA ([2]; second subject with PR): 44% | Duration of prolonged stable disease, median ([2]; six subjects, range 5–13): 7 cycles | Number of treatment courses prior to PD: ≥17 months ([2]; subjects of 46): 3/46 | Number of treatment courses prior to PD: 11–16 months ([2]; subjects of 46, one of 3 stopped therapy after 13 cycles due to toxicity): 3 ^b/46 | Number of treatment courses prior to PD: 4–10 months ([2]; subjects of 46, one of 11 stopped therapy after 5 cycles due to toxicity): 11 ^a/46 | Best overall response: Mixed [2, 8]: 3/46 | Best overall response: PR [2, 8]: 2/46 | Best overall response: Progressive disease [2, 8]: 21/46 | Best overall response: Stable disease [2, 8]: 20/46 | Urine catecholamines: reduction in HVA [2, 9]: 15% | Urine catecholamines: reduction in VMA [2, 9]: 45% | Median duration of response [3]: 14 months | Overall response rate [3]: 27% | Patients with grade 1/2 elevated LFTs possibly related to lestaurtinib [4]: ≤ 30% | Concentration that competitively inhibits ATP binding to the Trk kinase domain [5]: nanomolar concentrations | AUC(0-t) ([6]; 25 mg/m2): 29500 ng·h/mL | Tmax ([6]; 25 mg/m2): 1.5 h | half-life ([6]; 25 mg/m2): 10.5 ± 3.6 h | AUC(0-t) ([6]; 35 mg/m2): 37500 ng·h/mL | Cmax ([6]; 35 mg/m2): 3390 ng/mL | Tmax ([6]; 35 mg/m2): 2 h | half-life ([6]; 35 mg/m2): 7 h | Cmax ([6]; 45 mg/m2): 3060 ng/mL | half-life ([6]; 45 mg/m2): 4.5 ± 1.2 h | AUC(0-t) ([6]; 55 mg/m2): 34900 ng·h/mL | Tmax ([6]; 55 mg/m2): 1 h | half-life ([6]; 55 mg/m2): 6 ± 3.4 h | AUC(0-inf) ([6]; 62.5 mg/m2): 28900 ng·h/mL | Cmax ([6]; 62.5 mg/m2): 4500 ng/mL | half-life ([6]; 62.5 mg/m2): 4.3 ± 0.9 h | Tmax ([6]; 70 mg/m2): 1 h | half-life ([6]; 70 mg/m2): 3.6 ± 1.4 h | AUC(0-inf) ([6]; 77.5 mg/m2): 54800 ng·h/mL | AUC(0-t) ([6]; 77.5 mg/m2): 47500 ng·h/mL | half-life ([6]; 77.5 mg/m2): 8.2 h | AUC(0-t) ([6]; 85 mg/m2): 15500 ng·h/mL | half-life ([6]; 85 mg/m2): 3.9 h | AUC(0-inf) ([6]; 92.5 mg/m2): 51500 ng·h/mL | half-life ([6]; 92.5 mg/m2): 4.3 h | Cmax ([6]; 120 mg/m2): 3510 ng/mL | half-life ([6]; 120 mg/m2): 7.9 h | Tmax [7]: 1 to 2 h | AUC(0-inf) ([7]; 25 mg/m2): 39500 ng·h/mL | Cmax ([7]; 25 mg/m2): 2400 ng/mL | AUC(0-inf) ([7]; 35 mg/m2): 41300 ng·h/mL | AUC(0-inf) ([7]; 45 mg/m2): 16400 ng·h/mL | AUC(0-t) ([7]; 45 mg/m2): 15900 ng·h/mL | Tmax ([7]; 45 mg/m2): 1 h | AUC(0-inf) ([7]; 55 mg/m2): 40800 ng·h/mL | Cmax ([7]; 55 mg/m2): 4900 ng/mL | AUC(0-t) ([7]; 62.5 mg/m2): 26600 ng·h/mL | Tmax ([7]; 62.5 mg/m2): 1 h | AUC(0-inf) ([7]; 70 mg/m2): 15800 ng·h/mL | AUC(0-t) ([7]; 70 mg/m2): 15000 ng·h/mL | Cmax ([7]; 70 mg/m2): 3810 ng/mL | Cmax ([7]; 77.5 mg/m2): 3680 ng/mL | Tmax ([7]; 77.5 mg/m2): 2 h | AUC(0-inf) ([7]; 85 mg/m2): 15600 ng·h/mL | Cmax ([7]; 85 mg/m2): 3460 ng/mL | Tmax ([7]; 85 mg/m2): 1 h | AUC(0-t) ([7]; 92.5 mg/m2): 37100 ng·h/mL | Cmax ([7]; 92.5 mg/m2): 8740 ng/mL | Tmax ([7]; 92.5 mg/m2): 1 h | AUC(0-inf) ([7]; 120 mg/m2): 39500 ng·h/mL | AUC(0-t) ([7]; 120 mg/m2): 34900 ng·h/mL | Tmax ([7]; 120 mg/m2): 1.5 h | Subjects with transaminase elevation grade 3/4 or dose limiting (5 subjects, all dose levels): 11% | MTD (10 dose levels, 25–120 mg/M^2/dose BID): no MTD was defined | Subjects with transaminase elevation grade 1/2 (30 subjects, all dose levels): 64% | Subjects with reversible pancreatitis (grade 2) (after prolonged treatment at higher dose levels): 3 subjects | Hematologic DLTs (all dose levels): no hematologic DLTs identified | # subjects with DLT during course 1 (dose level 4, 55 mg/M^2/dose BID, 7 subjects entered): 7 (1) | # subjects with DLT during course 1 (dose level 5, 70 mg/M^2/dose BID, 10 subjects entered): 10 (2) | # subjects with DLT during course 1 (dose level 8, 120 mg/M^2/dose BID, 6 subjects entered): 6 (1) | Subjects who came off study for toxicity (of 47 enrolled): three
